{"data": "Measured values gathered from unrelated publications", "target": "Ribosomal protein S6 kinase beta-1 (RPS6KB1, Homo sapiens, UniProt P23443)", "note": "Lines come from different studies, so protocols differ."}
{"Structure (SMILES)": "CCCCC(=O)Nc1ccc(-c2ccc3ncn(CCC)c(=O)c3c2)cn1", "assay": "binding, competition with immobilised ligand", "conditions": "0.5 µM", "measurement": "remaining binding", "value": "98%"}
{"Structure (SMILES)": "Cc1ccc(NC(=O)c2ccnc(C(F)(F)F)c2)cc1-c1cc(OCCO)nc(N2CCOCC2)c1", "assay": "binding", "conditions": "1 µM", "measurement": "remaining binding", "value": "100%"}
{"Structure (SMILES)": "C=CC(=O)N1CCC([C@@H]2CCNc3c(C(N)=O)c(-c4ccc(Oc5ccccc5)cc4)nn32)CC1", "assay": "enzyme activity, inhibitor", "conditions": "1 µM", "measurement": "inhibition", "value": "1%"}
{"Structure (SMILES)": "COc1ccc2oc(-c3ccc4nc(N)oc4c3)c/c(=N\\c3ccccc3NC(=O)CCN)c2c1", "assay": "binding", "conditions": "1 µM", "measurement": "remaining binding", "value": "98%"}
{"Structure (SMILES)": "Cc1cc(O)c(-c2ccc([C@@H](C)CN(C)C)cc2)c2c1[nH]c(=O)c1sccc12", "assay": "enzyme activity, inhibitor", "conditions": "0.1 µM", "measurement": "inhibition", "value": "-5.29%"}
{"Structure (SMILES)": "CO[C@@H]1[C@H](N(C)C(=O)c2ccccc2)C[C@H]2O[C@]1(C)n1c3ccccc3c3c4c(c5c6ccccc6n2c5c31)C(=O)NC4", "assay": "enzyme activity, inhibitor", "conditions": "1 µM", "measurement": "inhibition", "value": "36%"}
{"Structure (SMILES)": "C[C@H]1CC[C@H](n2c3cnccc3c3cnc(Nc4ccc5c(n4)CCN(C(=O)CO)C5)nc32)CC1", "assay": "cell-free assay", "conditions": "1 µM", "measurement": "remaining signal", "value": "78%"}
{"Structure (SMILES)": "CC(C)S(=O)(=O)c1ccc2nccc(Nc3ccc4sc(C5CCCC5)nc4c3)c2c1", "assay": "enzyme activity, inhibitor", "conditions": "1 µM", "measurement": "activity vs control", "value": "110%"}
